PMI activator: activators of human phosphomannose isomerase. purified human PMI, coupled resazurin fluorescence, 20 min; stronger effect = higher value; 1 = vehicle control, 0 substrate-free wells. activation factor at 20 µM. 190,000 compounds, 0.005% hits. AID 1214;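 active = activation factor of 2 or more at 20 µM, relative to plate controls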
Target sequence (P34949 whole entry, looked up): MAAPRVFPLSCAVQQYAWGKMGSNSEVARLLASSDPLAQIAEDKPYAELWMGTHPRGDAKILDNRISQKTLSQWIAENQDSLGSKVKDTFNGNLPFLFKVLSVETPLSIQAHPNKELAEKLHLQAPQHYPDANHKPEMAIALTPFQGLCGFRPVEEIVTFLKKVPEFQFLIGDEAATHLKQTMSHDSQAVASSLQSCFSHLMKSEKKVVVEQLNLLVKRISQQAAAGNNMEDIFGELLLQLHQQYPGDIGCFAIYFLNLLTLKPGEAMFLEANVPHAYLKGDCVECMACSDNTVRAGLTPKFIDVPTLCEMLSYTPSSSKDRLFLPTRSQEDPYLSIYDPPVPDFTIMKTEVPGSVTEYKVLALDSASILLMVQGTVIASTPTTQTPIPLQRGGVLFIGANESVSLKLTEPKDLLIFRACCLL
m-calpain inh: blocks pig calpain II enzyme activity; purified calpain II, fluorogenic peptide substrate, 30 min; 220,000 compounds, 0.37% hits; AID 1236; inhibition, % at 16 µM;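 active = inhibition above about 50%, limit read from the data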
WT yeast gro inh: growth inhibition of WT yeast, mitochondrial fusion screen | mitochondrial fusion phenotypic screen, WT strain | inhibition, % at 10 µM | 190,000 compounds, 2.1% hits | AID 1362; in the data active = inhibition above about 58%; tested in S. cerevisiae
L major viab: inhibitors of Leishmania major promastigote growth; Leishmania major promastigotes, resazurin fluorescence viability; inhibition, % at 10 µM; 200,000 compounds, 9% hits; AID 1063; in the data active = inhibition above about 50%;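 note: promastigotes grown with compound for 44 hours at 28 °C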
PMI act satM6P: PMI (human) activation, high substrate; P34949; coupled PMI enzyme assay, resazurin fluorescence, 20 min; stronger effect = higher value; 1 = untreated enzyme, 0 = substrate-free blank; activation factor at 20 µM; 190,000 compounds, 0.34% hits; AID 1216;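 active = activation factor of 2 or more at 20 µM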
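Test system: Human PMI in coupled enzyme assay | Input: 15 ng/mL PMI | Medium: HEPES-buffered pH 7.4 with magnesium and detergent | Compound: One concentration, 20 µM, in 1% DMSO | Incubation: Enzyme reaction with compound 20 min at room temperature | Detection: Diaphorase-driven resazurin-to-resorufin fluorescence, excitation 544, emission 590 nm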
Rad51 HR inh: blocks human Rad51 in homologous recombination | Q06609 | hRad51 DNA strand exchange, fluorescence dequenching | inhibition, % at 10 µM | 200,000 compounds, 0.085% hits | AID 1385;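 active = inhibition above 40% at the single screening dose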
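Assay system: Human Rad51 nucleoprotein filaments preassembled on unlabelled ssDNA | Reagent: Donor/quencher-labelled 47-bp dsDNA substrate | Doses: One concentration, 10 µM final | Times: 37 °C 15-min filament assembly, 30-min compound preincubation, 15-min exchange | Technique: Fluorescein emission 520 nm, excitation 485 nm | Benchmarks: Plate control and blank wells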
Hits are given with their value. Hits are enriched below; roughly 9.8% of the tested compounds scored in any of these assays.

Screening Cc1ccc2nc(-c3ccc(NC(=O)CNC4CC4)cc3)sc2c1 returned PMI activator inactive, m-calpain inh inactive, WT yeast gro inh 59.3, L major viab inactive and PMI act satM6P inactive.
For CCCCCc1cc(O)c2c(C)cc(=O)oc2c1 the results were PMI activator inactive, m-calpain inh inactive, WT yeast gro inh inactive, L major viab inactive, PMI act satM6P inactive and Rad51 HR inh inactive.
For COc1ccccc1NC1=C(Cl)C(=O)N(C2CCCCC2)C1=O the results were PMI activator inactive, m-calpain inh inactive, WT yeast gro inh 70, L major viab inactive and PMI act satM6P inactive.
`O=c1cc2[nH]c3ccccc3c(=O)n2nc1-c1ccccc1` gave PMI activator inactive, m-calpain inh inactive, WT yeast gro inh inactive, L major viab inactive, PMI act satM6P inactive and Rad51 HR inh inactive.
Screening Cc1ccc(C)c(OCC(O)CN2CCC(CN3C(=O)c4cccc5cccc(c45)C3=O)CC2)c1 (centres undefined) returned PMI activator inactive, m-calpain inh inactive, WT yeast gro inh inactive, L major viab 100, PMI act satM6P inactive and Rad51 HR inh inactive.
Screening CC(C)c1ccc(CN2CCN(C(=O)CCl)CC2)cc1 returned PMI activator inactive, m-calpain inh inactive, WT yeast gro inh inactive, L major viab 99, PMI act satM6P inactive and Rad51 HR inh inactive.
Screening COc1cc(CN2CCCC(CO)(Cc3cccc(Cl)c3)C2)cc2c1OCO2 (centres undefined) returned PMI activator inactive, m-calpain inh inactive, WT yeast gro inh inactive, L major viab 73, PMI act satM6P inactive and Rad51 HR inh inactive.
`CCC(CC)C(=O)Nc1nnc(SCC(=O)NC(C)(C)C)s1` gave PMI activator inactive, m-calpain inh inactive, WT yeast gro inh inactive, L major viab inactive, PMI act satM6P inactive and Rad51 HR inh inactive.
For O=C(NC1CC1)C1=C[C@@H](C2CC2)C[C@@H](OCc2ccc(CO)cc2)O1 the results were m-calpain inh inactive and Rad51 HR inh inactive.
Screening CCOc1ccc(Br)cc1S(=O)(=O)Nc1ccc(N2CCOCC2)cc1 returned PMI activator inactive, m-calpain inh inactive, WT yeast gro inh inactive, L major viab inactive, PMI act satM6P inactive and Rad51 HR inh inactive.
COc1ccc(C2=NOC(C(=O)Nc3cccnc3Cl)C2)cc1 (centres undefined) was read as PMI activator inactive, m-calpain inh inactive, WT yeast gro inh inactive, L major viab inactive, PMI act satM6P inactive and Rad51 HR inh inactive.
For CC(CCc1ccccc1)NC(=O)CSc1cccc[n+]1[O-] (centres undefined) the results were PMI activator inactive, m-calpain inh 53.2, WT yeast gro inh inactive, L major viab inactive, PMI act satM6P inactive and Rad51 HR inh inactive.
CC(=O)Cn1ncc(Br)c(Br)c1=O was read as PMI activator inactive, m-calpain inh inactive, WT yeast gro inh inactive, L major viab 71, PMI act satM6P inactive and Rad51 HR inh inactive.
For Cc1ccc(C(c2nnnn2C2CCCC2)N2CCN3CCCC3C2)cc1 (centres undefined) the results were PMI activator inactive, m-calpain inh inactive, WT yeast gro inh inactive, L major viab 86.7, PMI act satM6P inactive and Rad51 HR inh inactive.
`Cc1c(C2C(C#N)=C(N)N(c3cccc([N+](=O)[O-])c3)C3=C2C(=O)CCC3)cnn1C` (centres undefined) gave PMI activator inactive, m-calpain inh inactive, WT yeast gro inh inactive, L major viab inactive, PMI act satM6P inactive and Rad51 HR inh inactive.
Screening O=c1c(Cc2ccccc2)c(O)ccn1Cc1ccco1 returned PMI activator inactive, m-calpain inh inactive, WT yeast gro inh inactive, L major viab inactive, PMI act satM6P inactive and Rad51 HR inh inactive.
For CCn1c(=O)c(=O)[nH]c2cc(C(=O)NCC3CCCCC3)ccc21 the results were PMI activator inactive, m-calpain inh inactive, WT yeast gro inh inactive, L major viab 68.5, PMI act satM6P inactive and Rad51 HR inh inactive.
`O=C(O)CNC(=S)N(Cc1ccccc1)Cc1cccs1` gave PMI activator inactive, m-calpain inh inactive, WT yeast gro inh inactive, L major viab inactive, PMI act satM6P inactive and Rad51 HR inh inactive.
CC(C)C[C@H](NC(=O)c1[nH]cnc1C(=O)N[C@@H](Cc1ccccc1)C(=O)OC(C)(C)C)C(=O)OC(C)(C)C was read as m-calpain inh inactive and Rad51 HR inh inactive.
`O=C(NNC(=O)C1CCN(Cc2cccc(F)c2)CC1)c1cccc(Cl)c1` gave PMI activator inactive, m-calpain inh inactive, WT yeast gro inh inactive, L major viab 64, PMI act satM6P inactive and Rad51 HR inh inactive.
CCOc1cc(C(=O)OC(C)C(=O)Nc2ncc(Cl)cc2Cl)ccc1OCC(=O)N1CCOCC1 (centres undefined) was read as PMI activator inactive, m-calpain inh inactive, WT yeast gro inh inactive, L major viab 73, PMI act satM6P inactive and Rad51 HR inh inactive.
Screening Cn1c(=O)n(C)c2cc([N+](=O)[O-])c(N3CCN(S(=O)(=O)c4ccc(C(C)(C)C)cc4)CC3)cc21 returned PMI activator inactive, m-calpain inh inactive, WT yeast gro inh 73.9, L major viab 70.2, PMI act satM6P inactive and Rad51 HR inh inactive.
For COc1ccc(CN2CCCC(CNC(=O)c3ccc(F)cc3)C2)c(C)c1C (centres undefined) the results were m-calpain inh inactive, WT yeast gro inh inactive, L major viab 80 and Rad51 HR inh inactive.
Screening Cc1nc2ccccc2nc1OCC(=O)Nc1ccc2ccccc2c1 returned PMI activator inactive, m-calpain inh inactive, WT yeast gro inh inactive, L major viab 59.2, PMI act satM6P inactive and Rad51 HR inh inactive.
`CCOC(=O)C1CCCN(C(=O)c2csc(-c3ccc4c(c3)CCO4)n2)C1` (centres undefined) gave m-calpain inh inactive and Rad51 HR inh inactive.
`CCOc1ccc(-c2nc(N)ncc2Oc2ccccc2Br)c(O)c1` gave PMI activator inactive, m-calpain inh inactive, WT yeast gro inh 92.0, L major viab inactive, PMI act satM6P inactive and Rad51 HR inh inactive.
For CCCCCCCCCCn1c2c(c(=N)c3c1CCC3)CCC2 the results were PMI activator inactive, m-calpain inh 54, WT yeast gro inh inactive, L major viab 100, PMI act satM6P inactive and Rad51 HR inh inactive.
`Cc1csc2c(=O)n(CCO)c(=O)[nH]c12` gave m-calpain inh inactive and Rad51 HR inh inactive.
Cc1cccc(C(=O)NC(=S)Nc2ccc(S(=O)(=O)N3CCCCC3)cc2)c1 was read as PMI activator inactive, m-calpain inh inactive, WT yeast gro inh inactive, L major viab 99.7, PMI act satM6P inactive and Rad51 HR inh inactive.

Assay outcomes deposited in PubChem by several laboratories.
